From ChEMBL document CHEMBL3286356, “Synthesis and biological comparison of enantiomers of mepenzolate bromide, a muscarinic receptor antagonist with bronchodilatory and anti-inflammatory activities” (Bioorg Med Chem, 2014)
Activity calls are given as the source filed them. The calls are words filed in the database; no cut-off is given here.

What was measured:
[1] = test system: Mus musculus; assay: Antiinflammatory activity against ICR mouse assessed as inhibition of porcine pancreatic elastase-induced increase in MIP-2 level at 7.5 to 38 ug/kg administered intratracheally 1 hr prior to porcine pancreatic elastase challenge measured after 6 hrs by ELISA; type: functional, organism-based
Summary of the method: (§1)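 Male ICR mice, 4-6 weeks old, under isoflurane anaesthesia, given each enantiomer or racemate intratracheally in sterile saline (1 ml/kg) by micropipette; 1 h later PPE (20 U/kg) or saline vehicle given the same way. BALF collected 6 h after PPE; TNF-α, MIP-2, MCP-1 and KC measured by ELISA. Mean ± SEM; Tukey's test.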

[2] = test system: Mus musculus; assay: Antiinflammatory activity against ICR mouse assessed as inhibition of porcine pancreatic elastase-induced increase in neutrophil count in BALF at 7.5 to 38 ug/kg administered intratracheally 1 hr prior to porcine pancreatic elastase challenge measured after 6 hrs; type: functional, organism-based
Summary of the method: (§2)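 Male ICR mice (4-6 weeks), isoflurane-anaesthetised, dosed intratracheally in sterile saline (1 ml/kg) 1 h before intratracheal PPE (20 U/kg) or vehicle. BALF taken 6 h after PPE; total cells counted by hemocytometer, cytospin slides stained with Diff-Quik to get neutrophil fraction of total cells. Mean ± SEM; Tukey's test.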

[3] = test system: Mus musculus; assay: Bronchodilatory activity in ICR mouse assessed as supression of methacholine-induced increase in airway resistance at 38 ug/kg administered intratracheally 1 hr prior to methacholine challenge; type: functional, organism-based
Summary of the method: (§3)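 Male ICR mice (4-6 weeks) given compound intratracheally in saline (1 ml/kg). 1 h later, anaesthetised with chloral hydrate (500 mg/kg), tracheotomised, and ventilated at 150 breaths/min, tidal volume 8.7 ml/kg, PEEP 2-3 cmH₂O. Challenged with nebulised methacholine (5 mg/ml), five 20 s exposures 40 s apart. Airway resistance measured after each challenge by snapshot technique. Mean ± SEM.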

[4] = test system: Mus musculus; assay: Antiinflammatory activity against ICR mouse assessed as inhibition of porcine pancreatic elastase-induced increase in MCP-1 level at 7.5 to 38 ug/kg administered intratracheally 1 hr prior to porcine pancreatic elastase challenge measured after 6 hrs by ELISA; type: functional, organism-based; summary of the method: as §1
[5] = test system: Mus musculus; assay: Antiinflammatory activity against ICR mouse assessed as inhibition of porcine pancreatic elastase-induced increase in leucocyte count in BALF at 7.5 to 38 ug/kg administered intratracheally 1 hr prior to porcine pancreatic elastase challenge measured after 6 hrs; type: functional, organism-based; summary of the method: as §2
[6] = test system: Mus musculus; assay: Bronchodilatory activity in ICR mouse assessed as supression of methacholine-induced increase in airway resistance at 3.8 ug/kg administered intratracheally 1 hr prior to methacholine challenge; type: functional, organism-based; summary of the method: as §3
[7] = test system: Mus musculus; assay: Antiinflammatory activity against ICR mouse assessed as inhibition of porcine pancreatic elastase-induced increase in KC level at 7.5 to 38 ug/kg administered intratracheally 1 hr prior to porcine pancreatic elastase challenge measured after 6 hrs by ELISA; type: functional, organism-based; summary of the method: as §1
[8] = test system: Mus musculus; assay: Increase in heart rate in ICR mouse at 940 to 4700 ug/kg administered intratracheally measure immediately post dosing relative to control; type: ADME, organism-based; conditions: in vivo, inhaled_or_intranasal
Summary of the method: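 Male ICR mice (4-6 weeks) given compound intratracheally in sterile saline (1 ml/kg) under isoflurane; anaesthetised with chloral hydrate (500 mg/kg), pulse-oximeter sensor attached to thigh after 20 min. Heart rate (beats per minute) recorded immediately after dosing; percentage change from baseline to peak calculated. Mean ± SEM; Tukey's test.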

[9] = test system: Mus musculus; assay: Suppression of fecal pellet output in ICR mouse at 4.7 mg/kg administered intratracheally 1 hr prior to restraint stress measured for 1 hr relative to control; type: organism-based, Feces; parameters: dose 4.7 mg/kg, route endotracheal; conditions: in vivo, inhaled_or_intranasal
Summary of the method: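 Male ICR mice (4-6 weeks) dosed intratracheally in sterile saline (1 ml/kg) under isoflurane; vehicle controls received saline alone. One hour later each mouse was restrained individually in a 50 ml tube for 1 h, and fecal pellets excreted during restraint were counted. Mean ± SEM; Tukey's test.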

[10] = test system: Mus musculus; assay: Antiinflammatory activity against ICR mouse assessed as inhibition of porcine pancreatic elastase-induced increase in TNF-alpha level at 7.5 to 38 ug/kg administered intratracheally 1 hr prior to porcine pancreatic elastase challenge measured after 6 hrs by ELISA; type: functional, organism-based; summary of the method: as §1
[11] = Drug level in ICR mouse lung at 20 mg/kg administered intratracheally after 30 mins; type: ADME, organism-based; parameters: dose 20 mg/kg, route endotracheal; conditions: inhaled or intranasal, read-out: Drug uptake
Summary of the method: (§4)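 Male ICR mice (4-6 weeks) under isoflurane given the enantiomer in sterile saline (1 ml/kg) intratracheally by micropipette. Whole lungs taken at indicated times, homogenised in sterile PBS with 50 U/ml heparin, centrifuged; 300 µl aliquot ultrafiltered and filtrate analysed by chiral HPLC (Chiralpak IA; water with 0.1 M KPF6/acetonitrile 30:70, 1.0 mL/min). Level expressed as µg/lung; mean ± SEM, n = 3.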

[12] = Drug level in ICR mouse lung at 20 mg/kg administered intratracheally after 15 mins; type: ADME, organism-based; parameters: dose 20 mg/kg, route endotracheal; conditions: inhaled or intranasal, read-out: Drug uptake; summary of the method: as §4
[13] = Drug level in ICR mouse lung at 20 mg/kg administered intratracheally after 5 mins; type: ADME, organism-based; parameters: dose 20 mg/kg, route endotracheal; conditions: inhaled or intranasal, read-out: Drug uptake; summary of the method: as §4
[14] = test system: Lung; assay: Drug level in ICR mouse lung treated intratracheally with 20 mg/kg (R)-Mepenzolate after 5 to 30 mins; type: ADME, organism-based; parameters: dose 20 mg/kg, route endotracheal; conditions: in vivo, inhaled_or_intranasal; summary of the method: as §4
[15] = test system: Lung; assay: Drug level in ICR mouse lung treated intratracheally with 20 mg/kg (S)-Mepenzolate after 5 to 30 mins; type: ADME, organism-based; parameters: dose 20 mg/kg, route endotracheal; conditions: in vivo, inhaled_or_intranasal; summary of the method: as §4

**Q.** Which Activity [1] does the source give for `C[N+]1(C)CCCC(OC(=O)C(O)(c2ccccc2)c2ccccc2)C1.[Br-]` (racemic) [MEPENZOLATE BROMIDE] here?
**A.** Its Activity is “Active”.

**Q.** And the Activity [2]?
**A.** Its Activity is “Active”.

**Q.** What about the Activity [3] of the same molecule?
**A.** The Activity was “Active”.

**Q.** What about the Activity [4] of the same molecule?
**A.** The Activity was “Active”.

**Q.** What about the Activity [5] of the same molecule?
**A.** The Activity was “Active”.

**Q.** What about the Activity [6] of the same molecule?
**A.** Its Activity is “Active”.

**Q.** What about the Activity [7] of the same molecule?
**A.** The Activity was “Active”.

**Q.** What about the Activity [8] of the same molecule?
**A.** Its Activity is “Toxic”.

**Q.** And the Activity [9]?
**A.** Its Activity is “Toxic”.

**Q.** And the Activity [10]?
**A.** The Activity was “Active”.

**Q.** What does the source list for `C[N+]1(C)CCC[C@H](OC(=O)C(O)(c2ccccc2)c2ccccc2)C1.[Br-]`?
**A.** Activity [1]: Active; Activity [2]: Active; Activity [3]: Active; Activity [4]: Active; concentration at 0.5 h [11]: 6200 ng/mL; concentration at 0.25 h [12]: 7600 ng/mL; Activity [5]: Active; Activity [6]: inactive; concentration at 5 min [13]: 36400 ng/mL; Activity [7]: Active; Drug metabolism [14]: metabolite_notdetected; Activity [8]: Toxic; Activity [9]: Non-toxic; Activity [10]: Active

**Q.** Which Activity [1] does the source give for `C[N+]1(C)CCC[C@@H](OC(=O)C(O)(c2ccccc2)c2ccccc2)C1.[Br-]` here?
**A.** The Activity was “Active”.

**Q.** And the Activity [2]?
**A.** The Activity was “Active”.

**Q.** And the Activity [3]?
**A.** The Activity was “Active”.

**Q.** What about the Activity [4] of the same molecule?
**A.** Its Activity is “Active”.

**Q.** And the concentration at 0.5 h [11]?
**A.** Its concentration at 0.5 h is 5100 ng/mL.

**Q.** What about the Drug metabolism [15] of the same molecule?
**A.** The Drug metabolism was “metabolite_notdetected”.

**Q.** What about the concentration at 0.25 h [12] of the same molecule?
**A.** The concentration at 0.25 h was 6300 ng/mL.

**Q.** What about the Activity [5] of the same molecule?
**A.** Its Activity is “Active”.

**Q.** What about the Activity [6] of the same molecule?
**A.** The Activity was “Active”.

**Q.** And the concentration at 5 min [13]?
**A.** Its concentration at 5 min is 44500 ng/mL.

**Q.** And the Activity [7]?
**A.** The Activity was “Active”.

**Q.** And the Activity [8]?
**A.** The Activity was “Toxic”.

**Q.** And the Activity [9]?
**A.** Its Activity is “Toxic”.

**Q.** And the Activity [10]?
**A.** Its Activity is “Active”.
